Converted amounts (≈) assume the structure as drawn.
Assays:
Type in all cases: functional
Klebsiella pneumoniae [1] = assay: Antimicrobial activity against OmpK35-deficient Carbapenem-resistant Klebsiella pneumoniae isolate ART2008143 expressing KPC beta lactamase by broth microdilution method
Klebsiella pneumoniae [2] = assay: Antimicrobial activity against OmpK35,OmpK36-deficient Carbapenem-resistant Klebsiella pneumoniae isolate ART2008027 expressing KPC beta lactamase by broth microdilution method
Klebsiella pneumoniae [3] = assay: Antimicrobial activity against OmpK35-deficient Carbapenem-resistant Klebsiella pneumoniae isolate ART2008136 expressing KPC beta lactamase by broth microdilution method
Outline: (§1)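 The clinical K. pneumoniae isolates had been referred to CDC for susceptibility testing. bla_KPC was confirmed by PCR and subtyped by bidirectional sequencing of a 1,011-bp amplicon. Isolates were typed by PFGE of XbaI-digested DNA.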

Klebsiella pneumoniae [4] = assay: Antimicrobial activity against OmpK35-deficient Carbapenem-resistant Klebsiella pneumoniae isolate AIS070446 expressing KPC beta lactamase by broth microdilution method; outline: as §1
Klebsiella pneumoniae [5] = assay: Antimicrobial activity against OmpK35-deficient Carbapenem-resistant Klebsiella pneumoniae isolate HIP14358 expressing KPC beta lactamase by broth microdilution method
Klebsiella pneumoniae [6] = assay: Antimicrobial activity against OmpK35-deficient Carbapenem-resistant Klebsiella pneumoniae isolate HIP14474 expressing KPC beta lactamase by broth microdilution method
Klebsiella pneumoniae [7] = assay: Antimicrobial activity against OmpK35-deficient Carbapenem-resistant Klebsiella pneumoniae isolate ART2008137 expressing KPC beta lactamase by broth microdilution method; outline: as §1
Klebsiella pneumoniae [8] = assay: Antimicrobial activity against OmpK35-deficient Carbapenem-resistant Klebsiella pneumoniae isolate ART2008226 expressing KPC beta lactamase by broth microdilution method
Klebsiella pneumoniae [9] = assay: Antimicrobial activity against OmpK35-deficient Carbapenem-resistant Klebsiella pneumoniae isolate AIS081042 expressing KPC beta lactamase by broth microdilution method
Klebsiella pneumoniae [10] = assay: Antimicrobial activity against OmpK35-deficient Carbapenem-resistant Klebsiella pneumoniae isolate AIS080949 expressing KPC beta lactamase by broth microdilution method
Klebsiella pneumoniae [11] = assay: Antimicrobial activity against Carbapenem-resistant Klebsiella pneumoniae isolate HIP10924 expressing KPC beta lactamase by broth microdilution method
Klebsiella pneumoniae [12] = assay: Antimicrobial activity against Carbapenem-resistant Klebsiella pneumoniae isolate AIS081058 expressing KPC beta lactamase by broth microdilution method
Klebsiella pneumoniae [13] = assay: Antimicrobial activity against OmpK35-deficient Carbapenem-resistant Klebsiella pneumoniae isolate AIS080792 expressing KPC beta lactamase by broth microdilution method
Klebsiella pneumoniae [14] = assay: Antimicrobial activity against OmpK35-deficient Carbapenem-resistant Klebsiella pneumoniae isolate AIS081072 expressing KPC beta lactamase by broth microdilution method
Klebsiella pneumoniae [15] = assay: Antimicrobial activity against OmpK35-deficient Carbapenem-resistant Klebsiella pneumoniae isolate ART2008140 expressing KPC beta lactamase by broth microdilution method
Klebsiella pneumoniae [16] = assay: Antimicrobial activity against OmpK35-deficient Carbapenem-resistant Klebsiella pneumoniae isolate AIS070654 expressing KPC beta lactamase by broth microdilution method
Klebsiella pneumoniae [17] = assay: Antimicrobial activity against OmpK35,OmpK36-deficient Carbapenem-resistant Klebsiella pneumoniae isolate ART2008141 expressing KPC beta lactamase by broth microdilution method
Klebsiella pneumoniae [18] = assay: Antimicrobial activity against Carbapenem-resistant Klebsiella pneumoniae isolate ART2008024 expressing KPC beta lactamase by broth microdilution method
Klebsiella pneumoniae [19] = assay: Antimicrobial activity against OmpK35-deficient Carbapenem-resistant Klebsiella pneumoniae isolate AIS080571 expressing KPC beta lactamase by broth microdilution method
Klebsiella pneumoniae [20] = assay: Antimicrobial activity against Carbapenem-resistant Klebsiella pneumoniae isolate AIS080884 expressing KPC beta lactamase by broth microdilution method
Klebsiella pneumoniae [21] = assay: Antimicrobial activity against OmpK35-deficient Carbapenem-resistant Klebsiella pneumoniae isolate ART2008022 expressing KPC beta lactamase by broth microdilution method
Klebsiella pneumoniae [22] = assay: Antimicrobial activity against OmpK35,OmpK36-deficient Carbapenem-resistant Klebsiella pneumoniae isolate ART2008135 expressing KPC beta lactamase by broth microdilution method
Klebsiella pneumoniae [23] = assay: Antimicrobial activity against OmpK35-deficient Carbapenem-resistant Klebsiella pneumoniae isolate ART2008138 expressing KPC beta lactamase by broth microdilution method
Klebsiella pneumoniae [24] = assay: Antimicrobial activity against OmpK35-deficient Carbapenem-resistant Klebsiella pneumoniae isolate ART2008026 expressing KPC beta lactamase by broth microdilution method
Klebsiella pneumoniae [25] = assay: Antimicrobial activity against Carbapenem-resistant Klebsiella pneumoniae isolate ART2008028 expressing KPC beta lactamase by broth microdilution method
Klebsiella pneumoniae [26] = assay: Antimicrobial activity against OmpK35-deficient Carbapenem-resistant Klebsiella pneumoniae isolate ART2008139 expressing KPC beta lactamase by broth microdilution method
Klebsiella pneumoniae [27] = assay: Antimicrobial activity against OmpK35-deficient Carbapenem-resistant Klebsiella pneumoniae isolate ART2008142 expressing KPC beta lactamase by broth microdilution method

Compound | MIC (Klebsiella pneumoniae [2]) [µg/mL] | MIC (Klebsiella pneumoniae [3]) [µg/mL] | MIC (Klebsiella pneumoniae [4]) [µg/mL] | MIC (Klebsiella pneumoniae [6]) [µg/mL] | MIC (Klebsiella pneumoniae [7]) [µg/mL] | MIC (Klebsiella pneumoniae [8]) [µg/mL] | MIC (Klebsiella pneumoniae [9]) [µg/mL] | MIC (Klebsiella pneumoniae [11]) [µg/mL] | MIC (Klebsiella pneumoniae [12]) [µg/mL] | MIC (Klebsiella pneumoniae [13]) [µg/mL] | MIC (Klebsiella pneumoniae [14]) [µg/mL] | MIC (Klebsiella pneumoniae [15]) [µg/mL] | MIC (Klebsiella pneumoniae [16]) [µg/mL] | MIC (Klebsiella pneumoniae [17]) [µg/mL] | MIC (Klebsiella pneumoniae [18]) [µg/mL] | MIC (Klebsiella pneumoniae [19]) [µg/mL] | MIC (Klebsiella pneumoniae [22]) [µg/mL] | MIC (Klebsiella pneumoniae [23]) [µg/mL] | MIC (Klebsiella pneumoniae [24]) [µg/mL] | MIC (Klebsiella pneumoniae [25]) [µg/mL] | further results
C[C@@H](O)[C@H]1C(=O)N2C(C(=O)O)=C(S[C@@H]3CN[C@H](C(=O)Nc4cccc(C(=O)O)c4)C3)[C@H](C)[C@H]12 | 1020 (≈ 2150 µM) | 16 (≈ 33.6 µM) | 4 (≈ 8.41 µM) | 16 (≈ 33.6 µM) | 16 (≈ 33.6 µM) | < 0.5 | 256 (≈ 538 µM) | 4 (≈ 8.41 µM) | 2 (≈ 4.21 µM) | 64 (≈ 135 µM) | 8 (≈ 16.8 µM) | 8 (≈ 16.8 µM) | 2 (≈ 4.21 µM) | 256 (≈ 538 µM) | 128 (≈ 269 µM) | 256 (≈ 538 µM) | 1020 (≈ 2150 µM) | 128 (≈ 269 µM) | 256 (≈ 538 µM) | 8 (≈ 16.8 µM) | MIC (Klebsiella pneumoniae [1]): 64 µg/mL (≈ 135 µM); MIC (Klebsiella pneumoniae [5]): 64 µg/mL (≈ 135 µM); MIC (Klebsiella pneumoniae [10]): 64 µg/mL (≈ 135 µM); MIC (Klebsiella pneumoniae [20]): 8 µg/mL (≈ 16.8 µM); MIC (Klebsiella pneumoniae [21]): 32 µg/mL (≈ 67.3 µM); MIC (Klebsiella pneumoniae [26]): 16 µg/mL (≈ 33.6 µM); MIC (Klebsiella pneumoniae [27]): 8 µg/mL (≈ 16.8 µM)
C[C@@H](O)[C@H]1C(=O)N2C(C(=O)O)=C(SCCNC=N)C[C@H]12 [IMIPENEM ANHYDROUS] | 512 (≈ 1710 µM) | 8 (≈ 26.7 µM) | 4 (≈ 13.4 µM) | 8 (≈ 26.7 µM) | 4 (≈ 13.4 µM) | < 1 | 64 (≈ 214 µM) | 4 (≈ 13.4 µM) | 1 (≈ 3.34 µM) | 32 (≈ 107 µM) | 2 (≈ 6.68 µM) | 4 (≈ 13.4 µM) | 4 (≈ 13.4 µM) | 256 (≈ 855 µM) | 32 (≈ 107 µM) | 128 (≈ 428 µM) | 512 (≈ 1710 µM) | 32 (≈ 107 µM) | 64 (≈ 214 µM) | 4 (≈ 13.4 µM) | MIC (Klebsiella pneumoniae [1]): 8 µg/mL (≈ 26.7 µM); MIC (Klebsiella pneumoniae [5]): 32 µg/mL (≈ 107 µM); MIC (Klebsiella pneumoniae [10]): 32 µg/mL (≈ 107 µM); MIC (Klebsiella pneumoniae [20]): 2 µg/mL (≈ 6.68 µM); MIC (Klebsiella pneumoniae [21]): 8 µg/mL (≈ 26.7 µM); MIC (Klebsiella pneumoniae [26]): 32 µg/mL (≈ 107 µM); MIC (Klebsiella pneumoniae [27]): < 1 µg/mL
C[C@@H](O)[C@H]1C(=O)N2C(C(=O)O)=C(S[C@@H]3CN[C@H](C(=O)N(C)C)C3)[C@H](C)[C@H]12 [MEROPENEM] | 512 (≈ 1340 µM) | 8 (≈ 20.9 µM) | 4 (≈ 10.4 µM) | 8 (≈ 20.9 µM) | 8 (≈ 20.9 µM) | < 0.25 | 128 (≈ 334 µM) | 4 (≈ 10.4 µM) | 4 (≈ 10.4 µM) | 32 (≈ 83.4 µM) | 2 (≈ 5.22 µM) | 2 (≈ 5.22 µM) | 1 (≈ 2.61 µM) | 256 (≈ 668 µM) | 64 (≈ 167 µM) | 128 (≈ 334 µM) | 256 (≈ 668 µM) | 32 (≈ 83.4 µM) | 64 (≈ 167 µM) | 8 (≈ 20.9 µM) | MIC (Klebsiella pneumoniae [27]): 4 µg/mL (≈ 10.4 µM)

Reference: ChEMBL document CHEMBL1671735, “Genetic factors associated with elevated carbapenem resistance in KPC-producing Klebsiella pneumoniae” (2010)
